Experimental data of several laboratories.

Structure (SMILES) | test | test system | conditions | endpoint | result
Cc1cc(C)nc(Nc2ncc(C(=O)NCCc3c(C)[nH]c4ccccc34)cn2)c1 | metabolic stability | mouse, liver microsomes | 1 µM | half-life | 0.0783 h
N=c1c2c(-c3ccccc3)c(-c3ccccc3)n(Cc3ccccc3)c2ncn1[C@H]1CC[C@H](O)CC1 | metabolic stability | mouse, liver microsomes | 1 µM | half-life | > 2 h
C[C@H](Cn1cnc2c(N)ncnc21)OCP(=O)(O)OCCCOCCCCCCCCCCCCC#C[Si](C)(C)C.N | metabolic stability | CD-1 mouse, liver microsomes | 3 µM, pH 7.4 | half-life | > 2 h
O=C(Nc1cccnn1)N1CCN([C@@H]2CCOc3cc(C(F)(F)F)ccc32)CC1 | – | male Sprague-Dawley rat, plasma | oral, 1 mg/kg, 1 h | concentration | 125 ng/mL
CC(C)(C)[C@H](NC(=O)[C@H](CCONC(=N)N)NC(=O)Cc1ccc(CNC(=N)N)cc1)C(=O)N[C@@H](CCONC(=N)N)C(=O)NCc1ccc(C(=N)N)cc1 | – | male Sprague-Dawley rat, plasma | intravenous, 1 mg/kg | C0 | 2080 ng/mL
C[C@H](Cn1cnc2c(N)ncnc21)OCP(=O)(O)OCCCOCCCCCCCCCCCCCC#CC(F)(F)F.N | metabolic stability | CD-1 mouse, liver microsomes | 3 µM, pH 7.4 | half-life | > 2 h
Cl.Cl.O=C(CCN1CCCCC1)c1ccc(-c2ccc(C(=O)CCN3CCCCC3)cc2)cc1 | – | Sprague-Dawley rat, plasma | oral, 100 mg/kg | half-life | 8.23 h
Cc1ncc(C)n2nc(/C=C/c3nc(N4CCCC4)cc(N4CCOCC4)n3)nc12 | – | male Fischer 344 rat, plasma | oral, 0.3 mg/kg, 1 h | concentration | 50 ng/mL
N#C[C@@H]1CC(F)(F)CN1C(=O)CNC(=O)c1ccnc2ccc(OCCCN3CCN(C(=O)CN4CCN(CC(=O)[O-])CCN(CC(=O)[O-])CC4)CC3)cc12.[18F-].[Al+3] | – | rat, stomach | intravenous, 2 h | tracer uptake | 1.05 %ID/g
